PMC10922391 (Cell chemical biology, 2023)

Assays:
[1] = test system: S. sanguinis harboring toxicity reporter; experiment: Competence-coupled toxicity reporter growth assay; assay type: cell-based; details: 5-FOA final 1 mg/mL in THY; OD600 at 12 h; WT S. sanguinis + RT; n = 3
comCDE locus = experiment: Luciferase reporter assay of comCDE locus activation; assay type: cell-based, S. sanguinis VMC66; details: PcomCDEluc reporter; for activity relative to each other / activity class of CSP derivatives: luminescence, 20 min, 37 °C
How it was run: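 Overnight VMC66 PcomCDEluc reporter culture diluted 1:10 and held 30 min at 37 °C, 5% CO2. 198 μL per well received 2 μL DMSO or serially diluted synthetic peptide. After 20 min at 37 °C, 5% CO2, luminescence was read on a plate reader. EC50 values were fitted from three independent experiments.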

S. sanguinis = experiment: CSP-induced DNA transformation efficiency; assay type: cell-based; details: C+Y media
How it was run: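 Cultures grown in THY or C+Y (a chemically defined medium with 2.2 g/L yeast extract) at 37 °C, 5% CO2. Diluted culture (500 μL) mixed with 113 nM CSP and 10 ng target DNA (linear knockout cassette or blank plasmid). Incubated a further 90 min, then plated on THY with selective antibiotic. Colonies counted after two days. Mean of three independent replicates with standard deviation.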

Row | Molecule | activity relative to each other / activity class of CSP derivatives (comCDE locus) | other results
1 | O=C(O)c1[nH]c(=O)[nH]c(=O)c1F [5’-FOA, 5-Fluoroorotic acid] |  | competence-coupled growth defect with toxicity reporter, WT [1]: could induce significant growth defect in WT S. sanguinis background
2 | H-DLRGVPNPWGWIFG-OH |  | potency of CSP analog lacking the C-terminal AA (comCDE locus; Figure S1): significantly less-potent
3 | H-DLRGVPNPWGWIFGR-OH [15mer] | similarly active | transformation efficiency, C+Y vs THY (S. sanguinis): drop in transformation efficiency
4 | H-FWDLRGVPNPWGWIFGR-OH [17mer] | inactive | 
5 | H-TFWDLRGVPNPWGWIFGR-OH [18mer] | inactive | 
6 | H-WDLRGVPNPWGWIFGR-OH [16mer] | similarly active | 
